The first experiment is filed under the species Rattus norvegicus. The experiment is described as follows: Selectivity ratio of Ki for delta opioid receptor to Ki for mu opioid receptor in rat brain membrane. The format is cell membranes.
Sequence of Mu-opioid receptor (Q8CGM4 whole entry): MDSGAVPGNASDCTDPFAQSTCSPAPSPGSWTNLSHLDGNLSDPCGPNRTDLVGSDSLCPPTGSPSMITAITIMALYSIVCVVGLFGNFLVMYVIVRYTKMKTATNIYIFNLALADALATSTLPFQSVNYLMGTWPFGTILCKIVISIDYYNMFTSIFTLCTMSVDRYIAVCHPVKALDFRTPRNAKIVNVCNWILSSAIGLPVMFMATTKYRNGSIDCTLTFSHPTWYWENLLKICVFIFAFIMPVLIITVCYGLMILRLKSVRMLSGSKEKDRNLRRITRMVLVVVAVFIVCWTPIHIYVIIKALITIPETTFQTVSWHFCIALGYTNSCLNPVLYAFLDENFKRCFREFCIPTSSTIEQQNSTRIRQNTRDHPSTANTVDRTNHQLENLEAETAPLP
On to `N[C@@H](Cc1ccc(O)cc1)C(=O)N1CCC[C@H]1C(=O)N[C@@H](Cc1ccccc1)C(=O)N[C@H](CO)Cc1ccccc1`, for which the Ratio Ki was more than 1580.

As for `CN(C)C(=O)[C@H](Cc1ccccc1)NC(=O)[C@H](Cc1ccccc1)NC(=O)[C@@H]1CCCN1C(=O)[C@@H](N)Cc1ccc(O)cc1`, the Ratio Ki was more than 36.7.

With `CCOC(=O)[C@H](Cc1ccccc1)NC(=O)[C@H](Cc1ccccc1)NC(=O)[C@@H]1CCCN1C(=O)[C@@H](N)Cc1ccc(O)cc1`, the Ratio Ki worked out at 196.

As to `NNC(=O)[C@H](Cc1ccccc1)NC(=O)[C@H](Cc1ccccc1)NC(=O)[C@@H]1CCCN1C(=O)[C@@H](N)Cc1ccc(O)cc1`, the Ratio Ki was more than 1070.

`COC(=O)[C@H](Cc1ccccc1)NC(=O)[C@H](Cc1ccccc1)NC(=O)[C@@H]1CCCN1C(=O)[C@@H](N)Cc1ccc(O)cc1`: the Ratio Ki is more than 1100.

For `CC(C)(C)OC(=O)[C@H](Cc1ccccc1)NC(=O)[C@H](Cc1ccccc1)NC(=O)[C@@H]1CCCN1C(=O)[C@@H](N)Cc1ccc(O)cc1`, the Ratio Ki turned out to be 4.9.

On to `CNC(=O)[C@H](Cc1ccccc1)NC(=O)[C@H](Cc1ccccc1)NC(=O)[C@@H]1CCCN1C(=O)[C@@H](N)Cc1ccc(O)cc1`, for which the Ratio Ki is 290.

For a further experiment, the target named is Delta-type opioid receptor (Mus musculus, UniProt P32300). Put plainly: Agonist activity at delta opioid receptor in mouse vas deferens assessed as inhibition of electrically-stimulated contraction. It counts as functional, tissue-based. The gist of the method: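 Mouse vas deferens held at 36 °C in aerated (95% O₂/5% CO₂) Krebs–Henseleit, 10-ml bath. Pulse pairs (1-ms width, 100 ms apart, 9 V/cm supramaximal) repeated every 10 s; isometric twitch recording.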
Sequence of Delta-type opioid receptor (Mus musculus, UniProt P32300) (P32300 whole entry): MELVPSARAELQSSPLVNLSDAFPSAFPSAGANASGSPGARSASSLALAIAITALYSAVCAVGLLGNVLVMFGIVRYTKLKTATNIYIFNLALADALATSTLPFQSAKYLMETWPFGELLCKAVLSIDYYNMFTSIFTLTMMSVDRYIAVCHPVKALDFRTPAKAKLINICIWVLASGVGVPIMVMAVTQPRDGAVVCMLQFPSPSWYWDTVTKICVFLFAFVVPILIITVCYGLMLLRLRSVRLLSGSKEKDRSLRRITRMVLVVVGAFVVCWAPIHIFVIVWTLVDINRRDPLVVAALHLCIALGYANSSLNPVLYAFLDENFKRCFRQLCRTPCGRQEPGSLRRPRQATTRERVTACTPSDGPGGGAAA
Consider `N[C@@H](Cc1ccc(O)cc1)C(=O)N1CCC[C@H]1C(=O)N[C@@H](Cc1ccccc1)C(=O)N[C@H](CO)Cc1ccccc1`, for which the IC50 was 29.2 nM.

As to `CN(C)C(=O)[C@H](Cc1ccccc1)NC(=O)[C@H](Cc1ccccc1)NC(=O)[C@@H]1CCCN1C(=O)[C@@H](N)Cc1ccc(O)cc1`, the IC50 amounted to 2720 nM.

As to `CCOC(=O)[C@H](Cc1ccccc1)NC(=O)[C@H](Cc1ccccc1)NC(=O)[C@@H]1CCCN1C(=O)[C@@H](N)Cc1ccc(O)cc1`, the IC50 was 63.7 nM.

With `CC(C)(C)OC(=O)[C@H](Cc1ccccc1)NC(=O)[C@H](Cc1ccccc1)NC(=O)[C@@H]1CCCN1C(=O)[C@@H](N)Cc1ccc(O)cc1`, the IC50 worked out at 74.1 nM.

For `CNC(=O)[C@H](Cc1ccccc1)NC(=O)[C@H](Cc1ccccc1)NC(=O)[C@@H]1CCCN1C(=O)[C@@H](N)Cc1ccc(O)cc1`, the IC50 amounted to 54.6 nM.

The next experiment deals with Mu-type opioid receptor (Rattus norvegicus, UniProt P33535). Put plainly: Displacement of [3H]DAMGO from mu opioid receptor in rat brain membrane. The format is cell membranes. Put shortly: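 Wistar rat brain membranes (cerebellum removed) in 50 mM Tris–HCl, pH 7.4. [³H]DAMGO at 0.5 nM with varying peptide concentrations for 1 h at 25 °C in a rotating incubator. Stopped by vacuum filtration through GF/C filters, washed three times with ice-cold buffer, then scintillation counted. Nonspecific binding taken with naloxone. Duplicates, repeated at least three times; Ki derived.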
Sequence of Mu-type opioid receptor (P33535 whole entry): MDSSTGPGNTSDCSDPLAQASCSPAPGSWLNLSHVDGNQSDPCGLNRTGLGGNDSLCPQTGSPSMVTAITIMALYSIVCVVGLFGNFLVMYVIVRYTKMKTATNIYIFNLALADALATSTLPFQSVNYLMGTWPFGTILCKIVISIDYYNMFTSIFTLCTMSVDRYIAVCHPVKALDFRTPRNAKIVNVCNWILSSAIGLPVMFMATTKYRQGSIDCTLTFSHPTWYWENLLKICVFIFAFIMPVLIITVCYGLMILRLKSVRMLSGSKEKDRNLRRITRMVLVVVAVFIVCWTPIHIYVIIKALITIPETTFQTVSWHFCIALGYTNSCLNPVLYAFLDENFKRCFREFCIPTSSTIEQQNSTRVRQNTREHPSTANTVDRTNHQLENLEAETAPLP
Compound `N[C@@H](Cc1ccc(O)cc1)C(=O)N1CCC[C@H]1C(=O)N[C@@H](Cc1ccccc1)C(=O)N[C@H](CO)Cc1ccccc1` showed a Ki of 6.34 nM.

`CN(C)C(=O)[C@H](Cc1ccccc1)NC(=O)[C@H](Cc1ccccc1)NC(=O)[C@@H]1CCCN1C(=O)[C@@H](N)Cc1ccc(O)cc1` displayed a Ki of 273 nM.

As to `CCOC(=O)[C@H](Cc1ccccc1)NC(=O)[C@H](Cc1ccccc1)NC(=O)[C@@H]1CCCN1C(=O)[C@@H](N)Cc1ccc(O)cc1`, the affinity, expressed as Ki, was 15 nM. This Ki lies about 18-fold lower than the previous one.

In turn, `NNC(=O)[C@H](Cc1ccccc1)NC(=O)[C@H](Cc1ccccc1)NC(=O)[C@@H]1CCCN1C(=O)[C@@H](N)Cc1ccc(O)cc1` had a Ki of 9.35 nM.

For `COC(=O)[C@H](Cc1ccccc1)NC(=O)[C@H](Cc1ccccc1)NC(=O)[C@@H]1CCCN1C(=O)[C@@H](N)Cc1ccc(O)cc1`, the Ki was found to be 9.07 nM.

Turning to `CC(C)(C)OC(=O)[C@H](Cc1ccccc1)NC(=O)[C@H](Cc1ccccc1)NC(=O)[C@@H]1CCCN1C(=O)[C@@H](N)Cc1ccc(O)cc1`, the Ki worked out at 50.3 nM.

The compound `CNC(=O)[C@H](Cc1ccccc1)NC(=O)[C@H](Cc1ccccc1)NC(=O)[C@@H]1CCCN1C(=O)[C@@H](N)Cc1ccc(O)cc1` yielded a Ki of 29.2 nM.

Another experiment addresses Mu-opioid receptor (Cavia porcellus, UniProt Q8CGM4). The experiment is described as follows: Agonist activity at mu opioid receptor in guinea pig ileum assessed as inhibition of electrically-stimulated contraction. It counts as functional, tissue-based. Put shortly:
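Guinea pig ileum in a 10-ml bath of Krebs–Henseleit solution at 37 °C, aerated with 95% O₂/5% CO₂. Twitches evoked by 0.1-Hz, 50-V, 0.5-ms rectangular pulses; isometric recording. […] Arithmetic mean of five to eight measurements.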
Turning to `N[C@@H](Cc1ccc(O)cc1)C(=O)N1CCC[C@H]1C(=O)N[C@@H](Cc1ccccc1)C(=O)N[C@H](CO)Cc1ccccc1`, the IC50 was found to be 29.3 nM.

In the case of `CN(C)C(=O)[C@H](Cc1ccccc1)NC(=O)[C@H](Cc1ccccc1)NC(=O)[C@@H]1CCCN1C(=O)[C@@H](N)Cc1ccc(O)cc1`, the IC50 came to 1810 nM.

Consider `CCOC(=O)[C@H](Cc1ccccc1)NC(=O)[C@H](Cc1ccccc1)NC(=O)[C@@H]1CCCN1C(=O)[C@@H](N)Cc1ccc(O)cc1`, for which the IC50 turned out to be 64.4 nM.

In the case of `NNC(=O)[C@H](Cc1ccccc1)NC(=O)[C@H](Cc1ccccc1)NC(=O)[C@@H]1CCCN1C(=O)[C@@H](N)Cc1ccc(O)cc1`, the IC50 was 132 nM.

On to `COC(=O)[C@H](Cc1ccccc1)NC(=O)[C@H](Cc1ccccc1)NC(=O)[C@@H]1CCCN1C(=O)[C@@H](N)Cc1ccc(O)cc1`, for which the IC50 was 42.1 nM.

For the compound `CC(C)(C)OC(=O)[C@H](Cc1ccccc1)NC(=O)[C@H](Cc1ccccc1)NC(=O)[C@@H]1CCCN1C(=O)[C@@H](N)Cc1ccc(O)cc1`, the IC50 is 3000 nM.

As for `CNC(=O)[C@H](Cc1ccccc1)NC(=O)[C@H](Cc1ccccc1)NC(=O)[C@@H]1CCCN1C(=O)[C@@H](N)Cc1ccc(O)cc1`, the IC50 is 136 nM.

Tested on in a further experiment: not listed separately
Put plainly: Selectivity ratio of IC50 for guinea pig ileum to IC50 for mouse vas deferens assay. It counts as tissue-based.
Take `N[C@@H](Cc1ccc(O)cc1)C(=O)N1CCC[C@H]1C(=O)N[C@@H](Cc1ccccc1)C(=O)N[C@H](CO)Cc1ccccc1`: the IC50 ratio (guinea pig ileum / mouse vas deferens) amounted to 1.

On to `CN(C)C(=O)[C@H](Cc1ccccc1)NC(=O)[C@H](Cc1ccccc1)NC(=O)[C@@H]1CCCN1C(=O)[C@@H](N)Cc1ccc(O)cc1`, for which the IC50 ratio (guinea pig ileum / mouse vas deferens) worked out at 0.66.

For `CCOC(=O)[C@H](Cc1ccccc1)NC(=O)[C@H](Cc1ccccc1)NC(=O)[C@@H]1CCCN1C(=O)[C@@H](N)Cc1ccc(O)cc1`, the IC50 ratio (guinea pig ileum / mouse vas deferens) was determined as 1.

For `NNC(=O)[C@H](Cc1ccccc1)NC(=O)[C@H](Cc1ccccc1)NC(=O)[C@@H]1CCCN1C(=O)[C@@H](N)Cc1ccc(O)cc1`, the IC50 ratio (guinea pig ileum / mouse vas deferens) came to 0.71.

As for `COC(=O)[C@H](Cc1ccccc1)NC(=O)[C@H](Cc1ccccc1)NC(=O)[C@@H]1CCCN1C(=O)[C@@H](N)Cc1ccc(O)cc1`, the IC50 ratio (guinea pig ileum / mouse vas deferens) turned out to be 1.1.

`CC(C)(C)OC(=O)[C@H](Cc1ccccc1)NC(=O)[C@H](Cc1ccccc1)NC(=O)[C@@H]1CCCN1C(=O)[C@@H](N)Cc1ccc(O)cc1`: the IC50 ratio (guinea pig ileum / mouse vas deferens) worked out at 40.5.

For `CNC(=O)[C@H](Cc1ccccc1)NC(=O)[C@H](Cc1ccccc1)NC(=O)[C@@H]1CCCN1C(=O)[C@@H](N)Cc1ccc(O)cc1`, the IC50 ratio (guinea pig ileum / mouse vas deferens) was 2.5.

The next experiment deals with Delta-type opioid receptor (Rattus norvegicus, UniProt P33533). The experiment is described as follows: Displacement of [3H]DPDPE from delta opioid receptor in rat brain membrane. It counts as cell membranes. The gist of the method: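 Wistar rat brain membranes (cerebellum removed) in 50 mM Tris–HCl, pH 7.4. [³H]DPDPE at 1 nM with varying peptide concentrations for 3 h at 25 °C in a rotating incubator. GF/C vacuum filtration, three ice-cold buffer washes, scintillation counting. Naloxone defined nonspecific binding. Duplicates, repeated at least three times; Ki calculated.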
Sequence of Delta-type opioid receptor (Rattus norvegicus, UniProt P33533) (P33533 whole entry): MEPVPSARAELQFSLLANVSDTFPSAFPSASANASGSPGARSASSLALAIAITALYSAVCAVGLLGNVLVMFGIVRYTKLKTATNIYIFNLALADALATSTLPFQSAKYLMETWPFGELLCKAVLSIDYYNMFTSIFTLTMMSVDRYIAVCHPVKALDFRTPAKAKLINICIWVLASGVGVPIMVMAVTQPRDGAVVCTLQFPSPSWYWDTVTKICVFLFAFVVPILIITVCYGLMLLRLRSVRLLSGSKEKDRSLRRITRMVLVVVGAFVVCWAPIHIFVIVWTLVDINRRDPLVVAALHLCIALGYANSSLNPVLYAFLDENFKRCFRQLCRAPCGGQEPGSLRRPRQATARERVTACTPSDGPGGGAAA
The compound `N[C@@H](Cc1ccc(O)cc1)C(=O)N1CCC[C@H]1C(=O)N[C@@H](Cc1ccccc1)C(=O)N[C@H](CO)Cc1ccccc1` gave a Ki of more than 10000 nM.

With `CN(C)C(=O)[C@H](Cc1ccccc1)NC(=O)[C@H](Cc1ccccc1)NC(=O)[C@@H]1CCCN1C(=O)[C@@H](N)Cc1ccc(O)cc1`, the Ki is more than 10000 nM.

`CCOC(=O)[C@H](Cc1ccccc1)NC(=O)[C@H](Cc1ccccc1)NC(=O)[C@@H]1CCCN1C(=O)[C@@H](N)Cc1ccc(O)cc1` registered a Ki of 2940 nM.

Compound `NNC(=O)[C@H](Cc1ccccc1)NC(=O)[C@H](Cc1ccccc1)NC(=O)[C@@H]1CCCN1C(=O)[C@@H](N)Cc1ccc(O)cc1` showed a Ki of more than 10000 nM.

Compound `COC(=O)[C@H](Cc1ccccc1)NC(=O)[C@H](Cc1ccccc1)NC(=O)[C@@H]1CCCN1C(=O)[C@@H](N)Cc1ccc(O)cc1` registered a Ki of more than 10000 nM.

`CC(C)(C)OC(=O)[C@H](Cc1ccccc1)NC(=O)[C@H](Cc1ccccc1)NC(=O)[C@@H]1CCCN1C(=O)[C@@H](N)Cc1ccc(O)cc1`: affinity was put at a Ki of 247 nM.

`CNC(=O)[C@H](Cc1ccccc1)NC(=O)[C@H](Cc1ccccc1)NC(=O)[C@@H]1CCCN1C(=O)[C@@H](N)Cc1ccc(O)cc1` registered a Ki of 8470 nM.

The values above are taken from ChEMBL document CHEMBL1150405, “Structure-activity study of endomorphin-2 analogs with C-terminal modifications by NMR spectroscopy and molecular modeling” (Bioorg Med Chem, 2008).
